Experimental data from ChEMBL document CHEMBL1949557, “Discovery of INCB3284, a Potent, Selective, and Orally Bioavailable hCCR2 Antagonist” (ACS Med Chem Lett, 2011).
Calls of active or inactive are those of the source. No cut-off for these calls is given here.

Assays:
Liver [1] = assay: Metabolic stability in human liver S9 fraction assessed as glutathione adduct formation in presence of glutathione and NADPH; format: ADME, subcellular
[2] = Half life in dog at 5 mg/kg, iv; format: ADME, organism-based, Canis lupus familiaris; set-up: dose 5 mg/kg, route intravenous; settings: in vivo
Outline: (§1)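 Pharmacokinetics run in rats, dogs, cynomolgus monkeys and chimpanzees, with two animals per species for the iv arm and two per species for the oral arm. Parameters were derived per species and route: CL, Vss and T1/2 from iv dosing; Cmax, Tmax, AUC, T1/2 and F% from oral dosing. Values are reported as mean ± spread.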

[3] = Half life in cynomolgus monkey at 30 mg/kg, po; format: ADME, organism-based, Macaca fascicularis; set-up: dose 30 mg/kg, route oral; settings: in vivo; outline: as §1
[4] = Half life in dog at 30 mg/kg, po; format: ADME, organism-based, Canis lupus familiaris; set-up: dose 30 mg/kg, route oral; settings: in vivo; outline: as §1
[5] = Tmax in dog at 30 mg/kg, po; format: ADME, organism-based, Canis lupus familiaris; set-up: dose 30 mg/kg, route oral; settings: in vivo; outline: as §1
[6] = biological target: T1, C-C chemokine receptor type 1 (Homo sapiens) (UniProt P32246); assay: Inhibition of CCR1 at 1 uM
T1 sequence (whole entry): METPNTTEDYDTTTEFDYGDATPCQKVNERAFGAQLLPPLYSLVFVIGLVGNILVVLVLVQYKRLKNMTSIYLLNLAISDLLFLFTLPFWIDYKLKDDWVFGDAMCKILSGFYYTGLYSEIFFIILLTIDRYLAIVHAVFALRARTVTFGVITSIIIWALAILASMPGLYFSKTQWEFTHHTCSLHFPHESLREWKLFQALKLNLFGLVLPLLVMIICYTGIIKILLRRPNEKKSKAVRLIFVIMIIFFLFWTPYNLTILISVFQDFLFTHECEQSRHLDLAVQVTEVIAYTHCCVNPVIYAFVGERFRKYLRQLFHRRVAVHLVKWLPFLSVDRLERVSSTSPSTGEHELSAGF
Outline: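 Cerep selectivity panel of over 50 ion channels, transporters, chemokine receptors and other GPCRs. Single test concentration of 1 μM, scored for significant inhibition.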

Mus musculus = assay: Dose normalized AUC in mouse at 10 mg/kg, po; format: ADME, organism-based; set-up: dose 10 mg/kg, route oral; settings: in vivo
Outline: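 Mouse oral PK screen by cassette dosing at 10 mg/kg, three animals per cassette. AUC is dose-normalized.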

Liver [7] = assay: Metabolic stability in human liver S9 fraction assessed as glutathione adduct formation in presence of glutathione; format: ADME, subcellular
[8] = Fraction unbound in human serum at 1 to 10 uM; format: ADME, cell-free
Outline: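 Serum protein binding measured in human serum at 1 and 10 μM test concentrations. Read-out is the free (unbound) fraction.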

[9] = Cmax in dog at 30 mg/kg, po; format: ADME, organism-based, Canis lupus familiaris; set-up: dose 30 mg/kg, route oral; settings: in vivo; outline: as §1
[10] = Cmax in chimpanzee at 4 mg/kg, po; format: ADME, organism-based, Pan troglodytes; set-up: dose 4 mg/kg, route oral; settings: in vivo; outline: as §1
[11] = Tmax in rat at 10 mg/kg, po; format: ADME, organism-based; set-up: dose 10 mg/kg, route oral; settings: in vivo; outline: as §1
[12] = Half life in human administered as qd; format: ADME, organism-based; settings: in vivo
[13] = Tmax in cynomolgus monkey at 30 mg/kg, po; format: ADME, organism-based, Macaca fascicularis; set-up: dose 30 mg/kg, route oral; settings: in vivo; outline: as §1
[14] = Cmax in rat at 10 mg/kg, po; format: ADME, organism-based; set-up: dose 10 mg/kg, route oral; settings: in vivo; outline: as §1
Rattus norvegicus = assay: Clearance in rat at 5 mg/kg, iv; format: ADME, organism-based; set-up: dose 5 mg/kg, route intravenous; settings: in vivo; outline: as §1
Cytochrome P450 2D6 = Cytochrome P450 2D6 (Homo sapiens, UniProt P10635); assay: Inhibition of CYP2D6; format: ADME
[15] = biological target: T2, C-C chemokine receptor type 2 (Homo sapiens, UniProt P41597); assay: Displacement of [125I]MCP1 from CCR2 in human PBMC after 30 mins by gamma counter
[16] = Clearance in chimpanzee at 1 mg/kg, iv; format: ADME, organism-based, Pan troglodytes; set-up: dose 1 mg/kg, route intravenous; settings: in vivo; outline: as §1
[17] = biological target: T2, C-C chemokine receptor type 2; assay: Inhibition of human CCR2-mediated intracellular calcium mobilization by cell based assay; format: functional
[18] = AUC in cynomolgus monkey at 30 mg/kg, po; format: ADME, organism-based, Macaca fascicularis; set-up: dose 30 mg/kg, route oral; settings: plasma; outline: as §1
[19] = Half life in chimpanzee at 4 mg/kg, po; format: ADME, organism-based, Pan troglodytes; set-up: dose 4 mg/kg, route oral; settings: in vivo; outline: as §1

T2 sequence (P41597 whole entry): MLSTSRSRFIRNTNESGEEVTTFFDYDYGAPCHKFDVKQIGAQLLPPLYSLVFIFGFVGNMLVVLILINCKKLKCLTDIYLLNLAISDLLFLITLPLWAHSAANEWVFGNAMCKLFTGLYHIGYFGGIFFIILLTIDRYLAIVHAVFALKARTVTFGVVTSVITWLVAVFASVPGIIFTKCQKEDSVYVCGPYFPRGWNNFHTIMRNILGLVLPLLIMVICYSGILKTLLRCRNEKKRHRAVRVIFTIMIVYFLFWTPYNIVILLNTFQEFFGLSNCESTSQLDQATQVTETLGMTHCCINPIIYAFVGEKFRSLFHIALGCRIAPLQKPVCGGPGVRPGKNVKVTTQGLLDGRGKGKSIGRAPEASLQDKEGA
Chain of Cytochrome P450 2D6 (P10635 whole entry): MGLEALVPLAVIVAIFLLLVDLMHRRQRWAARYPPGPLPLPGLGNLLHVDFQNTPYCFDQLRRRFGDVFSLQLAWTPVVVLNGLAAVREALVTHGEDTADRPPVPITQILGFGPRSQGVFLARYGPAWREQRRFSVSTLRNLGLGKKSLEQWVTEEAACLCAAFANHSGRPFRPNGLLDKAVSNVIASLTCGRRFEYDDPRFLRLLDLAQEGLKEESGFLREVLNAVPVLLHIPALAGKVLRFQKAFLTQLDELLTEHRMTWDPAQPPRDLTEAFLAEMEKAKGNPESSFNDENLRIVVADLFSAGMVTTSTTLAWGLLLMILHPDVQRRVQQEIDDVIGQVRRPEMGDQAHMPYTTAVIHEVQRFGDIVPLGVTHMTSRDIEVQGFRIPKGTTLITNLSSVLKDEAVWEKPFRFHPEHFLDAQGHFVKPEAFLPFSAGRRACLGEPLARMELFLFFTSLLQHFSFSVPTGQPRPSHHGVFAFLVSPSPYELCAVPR

What does the source list for COc1ccc([C@]2(O)CC[C@H](N3CC[C@@H](NC(=O)CNC(=O)c4cccc(C(F)(F)F)c4)C3)CC2)cn1.CS(=O)(=O)O?
Stability (Liver [1]): Stable; half-life [2]: 3.5 h; half-life [3]: 5.1 h; half-life [4]: 3.3 h; Tmax [5]: 1.5 h; inhibition [6]: inactive; AUC/dose (Mus musculus): 617 nM·h; Stability (Liver [7]): Stable; fraction unbound at up to 10 µM [8]: 0.58; Cmax [9]: 7810 nM; Cmax [10]: 1120 nM; Tmax [11]: 4 h; half-life [12]: 15 h; Tmax [13]: 1.5 h; Cmax [14]: 573 nM; CL (Rattus norvegicus): 56.7 mL/min/kg; IC50 (Cytochrome P450 2D6): > 25000 nM; IC50 [15]: 3.7 nM; clearance [16]: 5.83 mL/min/kg; IC50 [17]: 6 nM; AUC [18]: 9.08 µM·h; half-life [19]: 5.3 h
